Reference: ChEMBL document CHEMBL2057135, “Synthesis, antitubercular and antimicrobial evaluation of 3-(4-chlorophenyl)-4-substituted pyrazole derivatives” (2012)
Values after ≈ are worked out from the molar mass of the structure shown.

Assays:
Format in all cases: functional
[1] = tested on: Aspergillus flavus; test: Antifungal activity against Aspergillus flavus KCCM 11899 after 2 days; conditions: KCCM 11899, 48 h
[2] = tested on: Staphylococcus aureus; test: Antibacterial activity against Staphylococcus aureus ATCC 29213
[3] = tested on: Escherichia coli; test: Antibacterial activity against Escherichia coli ATCC 25922
[4] = tested on: Mycobacterium tuberculosis; test: Antitubercular activity against Mycobacterium tuberculosis H37Rv ATCC 27294 after 7 days by BACTEC method; conditions: H37Rv ATCC 27294, 168 h
Outline: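 Screened in vitro against M. tuberculosis H37Rv in a modified BACTEC 460 radiometric system. Test compound stocks were made at 1 mg/ml in DMSO and filter-sterilised through 0.22 µm PTFE filters. MIC was read, with rifampin as the reference agent.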

[5] = tested on: Pichia kudriavzevii; test: Antifungal activity against Candida krusei KCCM 11655 after 1 day; conditions: KCCM 11655, 24 h
[6] = tested on: Aspergillus niger; test: Antifungal activity against Aspergillus niger KCTC 1231 after 2 days; conditions: KCTC 1231, 48 h
[7] = tested on: Cryptococcus neoformans; test: Antifungal activity against Cryptococcus neoformans KCCM 50564 after 1 day; conditions: KCCM 50564, 24 h

| Structure (SMILES) | MIC [1] [µg/mL] | MIC [2] [µg/mL] | MIC [3] [µg/mL] | MIC [4] [µg/mL] | MIC [5] [µg/mL] | MIC [6] [µg/mL] | MIC [7] [µg/mL] |
| --- | --- | --- | --- | --- | --- | --- | --- |
| COc1ccc(/C=N/NC(=O)c2cc(-c3ccc(Cl)cc3)n[nH]2)cc1OC | 12.5 (≈ 32.5 µM) | 0.25 (≈ 0.65 µM) | 4 (≈ 10.4 µM) | 0.37 (≈ 0.961 µM) | 50 (≈ 130 µM) | 25 (≈ 65 µM) | 12.5 (≈ 32.5 µM) |
| O=C(N/N=C/c1ccccc1)c1cc(-c2ccc(Cl)cc2)n[nH]1 | 3.2 (≈ 9.85 µM) | 4 (≈ 12.3 µM) | 1 (≈ 3.08 µM) | > 5 | 12.5 (≈ 38.5 µM) | 50 (≈ 154 µM) | 1.6 (≈ 4.93 µM) |
| COc1ccc(/C=N/NC(=O)c2cc(-c3ccc(Cl)cc3)n[nH]2)cc1 | 100 (≈ 282 µM) | 0.18 (≈ 0.507 µM) | 0.01 (≈ 0.0282 µM) | 0.85 (≈ 2.4 µM) | 100 (≈ 282 µM) | 12.5 (≈ 35.2 µM) | 50 (≈ 141 µM) |
| COc1cc(/C=N/NC(=O)c2cc(-c3ccc(Cl)cc3)n[nH]2)ccc1O | 12.5 (≈ 33.7 µM) | 0.12 (≈ 0.324 µM) | 0.017 (≈ 0.0458 µM) | 0.55 (≈ 1.48 µM) | 12.5 (≈ 33.7 µM) | 25 (≈ 67.4 µM) | 1.6 (≈ 4.32 µM) |
| O=C(N/N=C/c1ccccc1O)c1cc(-c2ccc(Cl)cc2)n[nH]1 | 6.3 (≈ 18.5 µM) | 0.4 (≈ 1.17 µM) | 0.015 (≈ 0.044 µM) | 1.1 (≈ 3.23 µM) | 50 (≈ 147 µM) | 100 (≈ 293 µM) | 25 (≈ 73.4 µM) |
| O=C(N/N=C/c1ccc(O)cc1)c1cc(-c2ccc(Cl)cc2)n[nH]1 | 50 (≈ 147 µM) | 0.35 (≈ 1.03 µM) | 0.012 (≈ 0.0352 µM) | 1.1 (≈ 3.23 µM) | 100 (≈ 293 µM) | 12.5 (≈ 36.7 µM) | 50 (≈ 147 µM) |
| O=C(N/N=C/c1ccccc1[N+](=O)[O-])c1cc(-c2ccc(Cl)cc2)n[nH]1 | 25 (≈ 67.6 µM) | 8 (≈ 21.6 µM) | 8 (≈ 21.6 µM) | > 5 | 100 (≈ 270 µM) | 3.2 (≈ 8.65 µM) | 1.6 (≈ 4.33 µM) |
| O=C(N/N=C/c1cccc([N+](=O)[O-])c1)c1cc(-c2ccc(Cl)cc2)n[nH]1 | 12.5 (≈ 33.8 µM) | 1.5 (≈ 4.06 µM) | 0.13 (≈ 0.352 µM) | > 5 | 25 (≈ 67.6 µM) | 25 (≈ 67.6 µM) | 1.6 (≈ 4.33 µM) |
| O=C(N/N=C/c1ccccc1Cl)c1cc(-c2ccc(Cl)cc2)n[nH]1 | 25 (≈ 69.6 µM) | 0.21 (≈ 0.585 µM) | 0.014 (≈ 0.039 µM) | 0.36 (≈ 1 µM) | 12.5 (≈ 34.8 µM) | 12.5 (≈ 34.8 µM) | 3.2 (≈ 8.91 µM) |
| O=C(N/N=C/c1ccc(Cl)cc1)c1cc(-c2ccc(Cl)cc2)n[nH]1 | 25 (≈ 69.6 µM) | 0.12 (≈ 0.334 µM) | 0.012 (≈ 0.0334 µM) | 1.1 (≈ 3.06 µM) | 12.5 (≈ 34.8 µM) | 12.5 (≈ 34.8 µM) | 1.6 (≈ 4.45 µM) |
| O=C(NN1C(=O)[C@H](Cl)[C@H]1c1ccccc1)c1cc(-c2ccc(Cl)cc2)n[nH]1 (racemic) | 100 (≈ 249 µM) | 0.51 (≈ 1.27 µM) | 0.48 (≈ 1.2 µM) | 1.25 (≈ 3.12 µM) | 100 (≈ 249 µM) | 25 (≈ 62.3 µM) | 50 (≈ 125 µM) |
| O=C(NN1C(=O)CSC1c1ccccc1)c1cc(-c2ccc(Cl)cc2)n[nH]1 (racemic) | 12.5 (≈ 31.3 µM) | 0.91 (≈ 2.28 µM) | 0.28 (≈ 0.702 µM) | 3.15 (≈ 7.9 µM) | 50 (≈ 125 µM) | 25 (≈ 62.7 µM) | 12.5 (≈ 31.3 µM) |
| COc1ccc([C@@H]2[C@@H](Cl)C(=O)N2NC(=O)c2cc(-c3ccc(Cl)cc3)n[nH]2)cc1 (racemic) | 12.5 (≈ 29 µM) | 0.0025 (≈ 0.0058 µM) | 0.06 (≈ 0.139 µM) | 1.2 (≈ 2.78 µM) | 12.5 (≈ 29 µM) | 3.2 (≈ 7.42 µM) | 1.6 (≈ 3.71 µM) |
| COc1ccc(C2SCC(=O)N2NC(=O)c2cc(-c3ccc(Cl)cc3)n[nH]2)cc1 (racemic) | 25 (≈ 58.3 µM) | 0.5 (≈ 1.17 µM) | 0.04 (≈ 0.0933 µM) | 0.65 (≈ 1.52 µM) | 50 (≈ 117 µM) | 3.2 (≈ 7.46 µM) | 12.5 (≈ 29.1 µM) |
| COc1ccc([C@@H]2[C@@H](Cl)C(=O)N2NC(=O)c2cc(-c3ccc(Cl)cc3)n[nH]2)cc1OC (racemic) | 6.3 (≈ 13.7 µM) | 0.05 (≈ 0.108 µM) | 0.5 (≈ 1.08 µM) | 1.15 (≈ 2.49 µM) | 12.5 (≈ 27.1 µM) | 12.5 (≈ 27.1 µM) | 3.2 (≈ 6.94 µM) |
| COc1ccc(C2SCC(=O)N2NC(=O)c2cc(-c3ccc(Cl)cc3)n[nH]2)cc1OC (racemic) | 12.5 (≈ 27.2 µM) | 0.06 (≈ 0.131 µM) | 0.2 (≈ 0.436 µM) | 1.2 (≈ 2.61 µM) | 12.5 (≈ 27.2 µM) | 6.3 (≈ 13.7 µM) | 50 (≈ 109 µM) |
| COc1cc([C@@H]2[C@@H](Cl)C(=O)N2NC(=O)c2cc(-c3ccc(Cl)cc3)n[nH]2)ccc1O (racemic) | 25 (≈ 55.9 µM) | 0.125 (≈ 0.279 µM) | 0.025 (≈ 0.0559 µM) | 0.6 (≈ 1.34 µM) | 1.6 (≈ 3.58 µM) | 3.2 (≈ 7.15 µM) | 12.5 (≈ 27.9 µM) |
